Molecules are shown by their SMILES. The source made the active and inactive calls. The rule behind the calls is not given here.

The target of assay [1] is T1, D(1A) dopamine receptor (Homo sapiens, UniProt P21728). The assay can be described thus: Agonist activity at recombinant human D1 receptor expressed in HEK29T cells assessed as induction of stimulatory G-protein-mediated cAMP accumulation measured after 15 mins by Glosensor-based FLIPR assay relative to dopamine. The assay is classed as functional, cell-based. The gist of the method: (§1)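 GloSensor-22F cAMP biosensor in HEK293T cells co-expressing human D1, seeded in DMEM + 1% dialyzed FBS; next day GloSensor reagent equilibrated ≥15 min at room temperature in HBSS/20 mM HEPES pH 7.4, then drug added in HBSS/HEPES/0.1% BSA/0.01% ascorbic acid. Luminescence read after 15 min; normalized to dopamine maximum (100%); sigmoidal fit; maximum tested 10⁻⁴ M; ≥3 experiments in triplicate.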

Assay [2] has as its target T1, D(1A) dopamine receptor. Nature of the assay: Agonist activity at recombinant human D1 receptor expressed in HEK29T cells assessed as induction of stimulatory G-protein-mediated cAMP accumulation measured after 15 mins by Glosensor-based FLIPR assay. The assay is classed as functional, cell-based. A digest of the protocol: as §1
In assay [3] the target is T1, D(1A) dopamine receptor. The assay can be described thus: Agonist activity at recombinant C-terminal RLuc8-fused human D1 receptor expressed in HEK29T cells co-expressing N-terminal Venus-tagged beta-arrestin2 assessed as increase in beta-arrestin2 recruitment measured after 15 mins in presence of coelenterazine H by BRET assay. Format: cell-based. The following applies: read-out: EC50.

Assay [4] concerns the target T1, D(1A) dopamine receptor. The assay can be described thus: Agonist activity at recombinant C-terminal RLuc8-fused human D1 receptor expressed in HEK29T cells co-expressing N-terminal Venus-tagged beta-arrestin2 assessed as increase in beta-arrestin2 recruitment at 10^-4M measured after 15 mins in presence of coelenterazine H by BRET assay relative to dopamine. The assay is classed as cell-based.

Assay [5] addresses T1, D(1A) dopamine receptor. The assay can be described thus: Agonist activity at recombinant C-terminal RLuc8-fused human D1 receptor expressed in HEK29T cells co-expressing N-terminal Venus-tagged beta-arrestin2 assessed as increase in beta-arrestin2 recruitment at 10^-4M measured after 15 mins in presence of coelenterazine H by BRET assay. The assay is classed as cell-based.

Assay [6] addresses T1, D(1A) dopamine receptor. The assay can be described thus: Agonist activity at recombinant C-terminal RLuc8-fused human D1 receptor expressed in HEK29T cells co-expressing N-terminal Venus-tagged beta-arrestin2 assessed as increase in beta-arrestin2 recruitment measured after 15 mins in presence of coelenterazine H by BRET assay relative to dopamine. The assay is classed as cell-based.

Assay [7] concerns the target T1, D(1A) dopamine receptor. The assay can be described thus: Bias factor, transduction co-efficient for agonist activity at recombinant human D1 receptor expressed in HEK29T cells assessed as induction of stimulatory G-protein-mediated cAMP accumulation to agonist activity at recombinant C-terminal RLuc8-fused human D1 receptor expressed in HEK29T cells co-expressing N-terminal Venus-tagged beta-arrestin2 assessed as increase in beta-arrestin2 recruitment. The assay is classed as functional, cell-based. The gist of the method:
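Dopamine as full-agonist reference; transduction coefficients log(τ/KA) for Gs-cAMP (GloSensor) and β-arrestin2 (BRET) computed relative to dopamine and averaged across experiments; bias factor derived by Kenakin method from the difference between Gs and β-arrestin2 coefficients.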

T1 sequence (P21728 whole entry): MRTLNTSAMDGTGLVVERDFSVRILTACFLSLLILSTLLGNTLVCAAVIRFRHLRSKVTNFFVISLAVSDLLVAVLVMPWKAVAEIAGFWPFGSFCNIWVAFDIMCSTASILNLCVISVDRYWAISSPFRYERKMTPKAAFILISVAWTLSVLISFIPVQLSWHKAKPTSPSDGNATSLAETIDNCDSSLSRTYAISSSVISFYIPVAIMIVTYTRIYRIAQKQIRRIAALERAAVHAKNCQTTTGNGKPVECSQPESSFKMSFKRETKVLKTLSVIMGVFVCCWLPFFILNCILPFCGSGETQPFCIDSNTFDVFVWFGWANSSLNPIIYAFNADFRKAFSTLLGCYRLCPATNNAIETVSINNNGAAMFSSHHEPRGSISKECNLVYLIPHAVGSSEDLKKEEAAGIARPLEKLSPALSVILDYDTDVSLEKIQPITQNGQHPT

Consider `Cc1cc(Oc2nccc3occc23)ccc1-c1nc(N)cnc1C`, for which, in assay [1], the maximal response (Emax) stood at 91%. Besides, the values for the EC50 in assay [2] and in assay [3] were 0.022 µM and above 10 µM, respectively.

For `Cc1cc(N(c2nccc3occc23)C2CCCC2)ccc1-c1c(C)ncc2nccn12`, the Emax in assay [1] turned out to be 68%. The results for the EC50 in assay [2] and in assay [3] were 1.1 µM and above 10 µM, respectively.

`Cc1cc(Oc2cc(N3CCCCC3)ccn2)ccc1-c1c(C)ncc2nccn12`: the Emax entry in assay [4] was “inactive”. Also, the result in assay [5] was inactive. In addition, the Emax in assay [1] was determined as 26%. Also, in assay [2], the EC50 stood at 0.64 µM.

For the compound `Fc1cc(-c2cccc3nccn23)cc(F)c1Oc1nccc2occc12`, in assay [1], the Emax worked out at 57%. For the same compound, the figures for the EC50 in assay [2] and in assay [3] were 0.19 µM and above 10 µM, respectively.

Take `Cc1cc(Oc2nccc3occc23)ccc1-c1cncc(C(N)=O)c1`: the Emax result in assay [4] was “inactive”. In addition, in assay [5], the result was inactive. In addition, the Emax in assay [1] was 59%. Besides, the 50% effective concentration (EC50) in assay [2] was determined as 1.3 µM.

In the case of `Cc1cc(Oc2cccc3occc23)ccc1-c1c(C)ncc2nccn12`, in assay [4], the Emax entry was “inactive”. Further, the outcome in assay [5] was inactive. Further, in assay [1], the Emax came out at 69%. In addition, the EC50 in assay [2] was 0.079 µM.

In the case of `Cc1cc(Oc2nccc3occc23)ccc1-c1c(C)nc2cnccn12`, the values for the maximal response (Emax) in assay [1] and in assay [6] were 63% and 89%, respectively. For the same compound, the EC50 in assay [2] stood at 0.0058 µM; in assay [3] it was 2.6 µM. In assay [7], the fold change (FC) amounted to 4.1.

Regarding `Cc1cc(N(c2nccc3occc23)C(C)C)ccc1-c1c(C)ncc2nccn12`, the Emax result in assay [4] was “inactive”. Besides, the outcome in assay [5] was inactive. Besides, in assay [1], the Emax was determined as 67%. Further, the EC50 in assay [2] is 0.1 µM.

`Oc1cc2c(cc1O)[C@H]1c3ccccc3CN[C@@H]1CC2` (racemic): the fold change (FC) in assay [7] is 7.5.

In the case of `CCN(c1ccc(-c2c(C)ncc3nccn23)c(C)c1)c1nccc2occc12`, the Emax entry in assay [4] was “inactive”. Besides, the result in assay [5] was inactive. The Emax in assay [1] stood at 80%. The EC50 in assay [2] was found to be 0.036 µM.

Turning to `Cc1cc(Oc2nccc3occc23)ccc1-c1ccc(C#N)cn1`, the Emax entry in assay [4] is “inactive”. Also, the outcome in assay [5] was inactive. Besides, in assay [2], the half-maximal effective concentration (EC50) was above 10 µM.

Regarding `Cc1cc(Oc2nccc3[nH]ncc23)ccc1-c1c(C)ncc2nccn12`, the Emax in assay [1] was found to be 104%. Besides, the 50% effective concentration (EC50) is 0.0018 µM in assay [2] and above 10 µM in assay [3].

On to `Cc1c(Oc2nccc3occc23)ccc(-c2cccc3nccn23)c1C`, for which, in assay [4], the Emax entry was “inactive”. In assay [5], the outcome was inactive. In assay [1], the Emax was found to be 30%. The 50% effective concentration (EC50) in assay [2] was determined as 0.11 µM.

In the case of `Cc1cc(N(C)c2nccc3occc23)ccc1-c1c(C)ncc2nccn12`, in assay [4], the Emax entry is “inactive”. In addition, in assay [5], the outcome was inactive. Besides, the Emax in assay [1] amounted to 79%. Also, in assay [2], the EC50 was determined as 0.088 µM.

Regarding `Cc1cc(Oc2nccc3occ(C4CC4)c23)ccc1-c1c(C)ncc2nccn12`, in assay [4], the Emax result was “inactive”. Also, the result in assay [5] was inactive. In assay [1], the Emax was determined as 67%. In addition, the EC50 in assay [2] stood at 0.062 µM.

`Cc1cc(-c2c(C)ncc3nccn23)ccc1Oc1nccc2occc12`: the Emax result in assay [4] is “inactive”. The outcome in assay [5] was inactive. In addition, the Emax in assay [1] was determined as 62%. For the same compound, the EC50 in assay [2] worked out at 0.61 µM.

With `Cc1cc(N(CC2CC2)c2nccc3occc23)ccc1-c1c(C)ncc2nccn12`, the Emax result in assay [4] is “inactive”. Further, the outcome in assay [5] was inactive. Also, the maximal response (Emax) in assay [1] worked out at 78%. Also, in assay [2], the EC50 was found to be 0.32 µM.

Turning to `FC(F)(F)c1cc(Oc2nccn3cccc23)ccc1-c1cccc2nccn12`, the Emax result in assay [4] was “inactive”. Besides, the result in assay [5] was inactive. Moreover, in assay [1], the Emax was 78%. The EC50 in assay [2] was 0.0078 µM.

Consider `Cc1cc(Oc2ncccc2Br)ccc1-c1c(C)ncc2nccn12`, for which, in assay [4], the Emax entry is “inactive”. Besides, the result in assay [5] was inactive. For the same compound, the EC50 in assay [2] is above 10 µM.

Regarding `Cc1cc(-c2cccc3nccn23)ccc1Oc1nccc2occc12`, the Emax result in assay [4] was “inactive”. In addition, the outcome in assay [5] was inactive. For the same compound, the maximum response (Emax) in assay [1] was found to be 29%. Besides, the EC50 in assay [2] is 0.53 µM.

As for `Cc1cc(Oc2ccccn2)ccc1-c1c(C)ncc2nccn12`, the Emax in assay [1] came out at 83%. Besides, the EC50 in assay [2] is 0.12 µM; in assay [3], above 10 µM.

For `COc1ccc(-c2ccc(Oc3nccc4occc34)cc2C)c(C)n1`, in assay [1], the Emax amounted to 80%. For the same compound, the EC50 in assay [2] is 0.077 µM; in assay [3] it was above 10 µM.

For `Cc1cc(Oc2nccn3cccc23)ccc1-c1c(C)ncc2nccn12`, the Emax in assay [1] amounted to 83%; in assay [6], 59%. The fold change (FC) in assay [7] came out at 15.

In the case of `Cc1cc(Oc2nccc3occc23)ccc1-c1c(C)cnnc1C`, the Emax entry in assay [4] is “inactive”. Moreover, the result in assay [5] was inactive. The maximum response (Emax) in assay [1] was determined as 61%. Further, in assay [2], the EC50 came out at 0.0012 µM.

For `Cc1ncc2nccn2c1-c1ccc(Oc2nccc3occc23)cc1N`, the Emax turned out to be 104% in assay [1] and 81% in assay [6]. Besides, the EC50 in assay [2] was determined as 0.0013 µM; in assay [3], 0.21 µM. For the same compound, in assay [7], the fold change (FC) was found to be 2.7.

For the compound `FC(F)(F)c1cc(Oc2nccc3occ(C4CC4)c23)ccc1-c1cccc2nccn12`, the Emax result in assay [4] is “inactive”. Further, the result in assay [5] was inactive. In addition, the Emax in assay [1] worked out at 83%. Also, the EC50 in assay [2] is 0.77 µM.

Take `FC(F)(F)c1cc(Oc2nccc3ccccc23)ccc1-c1cccc2nccn12`: the Emax result in assay [4] was “inactive”. In addition, the outcome in assay [5] was inactive. In addition, in assay [1], the Emax was 61%. Further, in assay [2], the EC50 was determined as 0.067 µM.

On to `Cc1cc(Oc2nccc(O)c2C)ccc1-c1c(C)ncc2nccn12`, for which the Emax result in assay [4] is “inactive”. In assay [5], the outcome was inactive. In assay [1], the Emax came to 34%. For the same compound, the EC50 in assay [2] was determined as 0.16 µM.

Consider `Cc1cc(Oc2nccn3ccnc23)ccc1-c1c(C)ncc2nccn12`, for which, in assay [4], the Emax result was “inactive”. For the same compound, the outcome in assay [5] was inactive. Moreover, in assay [1], the maximal response (Emax) worked out at 85%. In addition, in assay [2], the EC50 amounted to 0.26 µM.

Take `FC(F)(F)c1cc(Oc2nccn3ccnc23)ccc1-c1cccc2nccn12`: in assay [4], the Emax entry is “inactive”. For the same compound, the result in assay [5] was inactive. For the same compound, the Emax in assay [1] turned out to be 54%. Further, the EC50 in assay [2] was 0.18 µM.

`Cc1cc(Oc2nccc3occc23)ccc1-c1cc(N)cnc1C`: the Emax in assay [1] is 67%; in assay [6], 64%. Moreover, the EC50 amounted to 0.013 µM in assay [2] and 1.1 µM in assay [3]. The fold change (FC) in assay [7] was 1.2.

As to `COC(=O)c1cccn2c(-c3ccc(Oc4nccc5occc45)cc3C)cnc12`, in assay [4], the Emax result was “inactive”. For the same compound, the outcome in assay [5] was inactive. The Emax in assay [1] was 44%. The concentration giving a half-maximal response (EC50) in assay [2] was 1 µM.

As to `CCOc1ncnc(C)c1-c1ccc(Oc2nccc3occc23)cc1C`, the Emax in assay [1] is 67%. Further, the EC50 was 0.012 µM in assay [2] and above 10 µM in assay [3].

In the case of `Cc1cc(Nc2nccc3occc23)ccc1-c1c(C)ncc2nccn12`, the Emax in assay [1] worked out at 98%. Further, the EC50 is 0.016 µM in assay [2] and above 10 µM in assay [3].

For the compound `Cc1cc(Oc2nccc3occc23)ccc1-c1cccc2nccn12`, the maximal effect (Emax) in assay [1] was 95%; in assay [6], 63%. In addition, the concentration for a half-maximal effect (EC50) in assay [2] was determined as 0.0027 µM; in assay [3], 0.18 µM. The fold change (FC) in assay [7] was found to be 1.3.

Regarding `FC(F)(F)c1cc(Oc2ccccn2)ccc1-c1cccc2nccn12`, the Emax result in assay [4] is “inactive”. Besides, the outcome in assay [5] was inactive. Also, the Emax in assay [1] turned out to be 65%. In addition, the EC50 in assay [2] came out at 0.27 µM.

On to `Cc1cc(Oc2nccc3ccccc23)ccc1-c1c(C)ncc2nccn12`, for which the Emax in assay [1] was found to be 82%. Besides, the figures for the EC50 in assay [2] and in assay [3] were 0.015 µM and above 10 µM, respectively.

On to `Cc1ncc2nccn2c1-c1ccc(Oc2nccc3occc23)c(C)c1C`, for which the Emax entry in assay [4] is “inactive”. Also, the result in assay [5] was inactive. In assay [1], the Emax is 54%. Moreover, in assay [2], the EC50 was determined as 0.055 µM.

As for `Cc1ncc2nccn2c1-c1cc(F)c(Oc2nccc3occc23)c(F)c1`, the Emax result in assay [4] was “inactive”. The outcome in assay [5] was inactive. For the same compound, in assay [1], the Emax is 66%. Also, in assay [2], the EC50 was 0.14 µM.

The values are drawn from ChEMBL document CHEMBL4390674, “Defining Structure-Functional Selectivity Relationships (SFSR) for a Class of Non-Catechol Dopamine D1 Receptor Agonists” (J Med Chem, 2019).
